Six compounds from ChEMBL document CHEMBL2062459, “Type 1 Phototherapeutic Agents. 2. Cancer Cell Viability and ESR Studies of Tricyclic Diarylamines” (ACS Med Chem Lett, 2012) can be followed below.

This assay concerns U-937. The experiment in a line: Cytotoxicity in UV-irradiated human U937 cells exposed to photosensitizer for 2 hrs before irradiation for 20 mins by WST-1 assay. Type of assay: functional, cell-based. Conditions: U-937, light or radiation study. In outline:
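Compounds were made up as 8 mM DMSO stocks and diluted into culture medium so that final DMSO on cells stayed below 0.5%. Cells were tested across a concentration range both in the dark and with light exposure. Values are the average of at least three independent runs.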
Regarding `c1ccc2c(c1)Nc1ccccc1S2` [PHENOTHIAZINE], the half-maximal inhibitory concentration (IC50) is 1390 nM.

Take `c1ccc2c(c1)[nH]c1ccccc12` [CARBAZOLE]: the IC50 was determined as 5560 nM.

On to `c1ccc(C2c3ccccc3Nc3ccccc32)cc1`, for which the IC50 was found to be 170 nM.

In the case of `c1ccc2c(c1)Cc1ccccc1N2` [ACRIDAN], the 50% inhibitory concentration (IC50) stood at 680 nM.

Regarding `c1ccc2c(c1)Nc1ccccc1O2` [PHENOXAZINE], the IC50 is 14500 nM.

As for `C1=Cc2ccccc2Nc2ccccc21` [IMINOSTILBENE], the IC50 came to 2580 nM.

By IC50 is commonly meant the concentration at which inhibition is half-maximal.
